Results on four compounds are retold here after ChEMBL document CHEMBL3244000, “Aromatic hydroxylation of beta-adrenergic antagonists. Formation of 4'- and 5'-hydroxy-1-(isopropylamino)-3-[2'-allyloxy)phenoxy]-2-propanol from oxprenolol” (J Med Chem, 1979).

Data set [1] is described as follows: Drug level in Sprague-Dawley rat urine treated with oxprenolol hydrochloride at 20 mg/kg, ip measured after 24 hrs by GC-CIMS analysis in presence of beta-glucuronidase and CH2N2. The data set is classed as ADME, organism-based. The arrangement: dose 20 mg/kg, route intraperitoneal. The conditions noted are these: in vivo. The gist of the method: (§1)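 Six male Sprague-Dawley rats (120 g) were given oxprenolol hydrochloride ip at 20 mg/kg (4 mg/mL in sterile isotonic water). Urine was collected over 24 h in metabolic cages and pooled, then incubated overnight at 37 °C with 9200 units β-glucuronidase in pH 5.0 acetate buffer. Extract was methylated with diazomethane and TFA-derivatized. GC-CIMS monitored QM ions; isomer ratio was taken from the total ion current tracings.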

The nature of data set [2]: Drug level in Sprague-Dawley rat urine treated with oxprenolol hydrochloride at 20 mg/kg, ip measured after 24 hrs by GC-CIMS analysis. The arrangement: dose 20 mg/kg, route intraperitoneal. Type of data set: ADME, organism-based. Conditions: in vivo. The gist of the method: as §1

Consider `C=CCOc1cc(OC)ccc1OCC(O)CNC(C)C` (centres undefined), for which, in data set [1], the Drug excretion entry is “metabolite_detected”.

Regarding `C=CCOc1ccc(O)cc1OCC(O)CNC(C)C` (centres undefined), in data set [2], the Drug excretion entry is listed as “metabolite_detected”.

Consider `C=CCOc1cc(O)ccc1OCC(O)CNC(C)C` (centres undefined), for which the Drug excretion result in data set [2] was “metabolite_detected”.

As to `C=CCOc1ccc(OC)cc1OCC(O)CNC(C)C` (centres undefined), the Drug excretion entry in data set [1] was “metabolite_detected”.
